Published values pooled from the literature.
Each line is one published result; the experiments were not run side by side.
RORC: Nuclear receptor ROR-gamma (RORC, Homo sapiens, UniProt P51449)
Toll-like receptor 1/2: Toll-like receptor 1/2 (Homo sapiens, UniProt O60603+Q15399)

Structure (SMILES)	target	assay	setting	measurement	result
OC[C@@H]1[C@@H](O)[C@H](O)[C@@H](O)[C@@H]2O[C@H]12	Beta-glucosidase (GBA2, Homo sapiens, UniProt Q9HCG7)	enzyme activity, inhibitor	pH 6, lysate	IC50	1160 nM
Cc1cccc(C)c1COc1ccc2c(c1)N(S(=O)(=O)c1cccc(C(F)(F)F)c1)CC2	RORC	ligand displacement, radioligand		IC50	230 nM
CNc1ccc([N+](=O)[O-])cc1-n1cnc(-c2ccc(F)cc2)c1	Toll-like receptor 1/2	reporter gene, agonist		EC50	2780 nM
Cc1cc(Nc2cc3ncccc3c(N[C@@H]3C[C@H]4CC[C@@H](C3)N4CCC#N)n2)n[nH]1	Cyclin-dependent kinase 4, with cyclin D1 (CDK4, Homo sapiens, UniProt P11802)	binding, competition with immobilised ligand		Kd	150 nM
CCCC[C@H](NC(=O)[C@H](CCC(N)=O)NC(=O)[C@H](CO)NC(=O)[C@H](Cc1ccccc1)NC(=O)CCCCCN)C(=O)N[C@@H](CCCBr)B1O[C@@H]2C[C@@H]3C[C@@H](C3(C)C)[C@]2(C)O1	Chymotrypsinogen A (Bos taurus, UniProt P00766)	enzyme activity, inhibitor, fluorescence		Ki	496 nM
COc1c(Cl)cccc1COc1ccc2c(c1)N(S(=O)(=O)c1cccc(C(F)(F)F)c1)CC2	RORC	ligand displacement, radioligand		IC50	440 nM
CCOCc1nc(O)c(-c2nnc(Cc3ccc(Cl)cn3)o2)c(O)c1-c1c(OC)cccc1OC	Apelin receptor (Aplnr, Mus musculus, UniProt Q9WV08)	cAMP, agonist		EC50	0.03 nM
CNc1ccc([N+](=O)[O-])cc1-n1cnc(-c2ccc(C#N)cc2)c1	Toll-like receptor 1/2	reporter gene, agonist		EC50	210 nM
O=C(CCn1cc(CCN2CCN(c3cc4c(cc3F)c(=O)c(C(=O)O)cn4C3CC3)CC2)nn1)Nc1ccc(S[C@@H]2O[C@H](CO)[C@H](O)[C@H](O)[C@H]2O)cc1	PA-I galactophilic lectin (lecA, Pseudomonas aeruginosa, UniProt Q05097)	ligand displacement, FP		Ki	3190 nM
CCn1c(-c2nc3ccc(C(=O)N4CCCC(N)C4)cc3n2C)cc2ccccc21 (centres unmarked)	Muscarinic acetylcholine receptor M2 (CHRM2, Homo sapiens, UniProt P08172)	calcium signal, agonist		EC50	> 15800 nM
CNc1ccc(C(=O)OC)cc1-n1cnc(-c2ccc(C(F)(F)F)cc2)c1	Toll-like receptor 1/2	reporter gene, agonist		EC50	> 100000 nM
Cc1cnc(-c2ccc(-c3ccc(NC(=O)Nc4c(F)cc(F)cc4F)cc3F)c3c2C(=O)NC3)[nH]1	Myosin-IIIb (MYO3B, Homo sapiens, UniProt Q8WXR4)	binding, competition with immobilised ligand		Kd	76 nM
O=S(=O)(c1cccc(C(F)(F)F)c1)N1CCc2ccc(OCc3c(F)cncc3Cl)cc21	RORC	ligand displacement, radioligand		IC50	230 nM
CCCCc1ccc(-c2cn(-c3cc([N+](=O)[O-])ccc3NC)cn2)cc1	Toll-like receptor 1/2	reporter gene, agonist		EC50	230 nM
